Consider one compound from paper PMC10586269 (ACS Omega, 2023).

Broadly, the inhibition is the drop in the measured response relative to a control, in per cent. One may read the Kd as the equilibrium constant for the complex coming apart. Low readings indicate higher affinity, high ones lower affinity.

Structures are written as SMILES. Marks after values point to notes of the source that are not given here.

Experiment [1] concerns the target T1, PfHsp90-NTD (Plasmodium falciparum, UniProt Q8IC05). As to the kind of experiment: Competition binding, FITC-geldanamycin fluorescence polarization assay, PfHsp90. As to conditions: read-out: FP inhibition % PfHsp90 [10 μM]. In outline:
(§1)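 Ni-affinity-purified Hsp90 N-terminal domain (PfHsp90-NTD or human Hsp90β-NTD, expressed in E. coli), 100 nM final, mixed with 5 nM FITC-geldanamycin. FP read at 480 nm excitation and 535 nm emission, converted to percent bound FITC-GDA versus the DMSO control.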
(Polarisation of emitted light reports the rotation of a fluorescent probe.)

Experiment [2] has as its target human Hsp90β-NTD (Homo sapiens, UniProt P08238). It counts as binding. As to conditions: 10 μM compound, FITC-GDA displacement. In outline:
as §1

The target in experiment [3] is T1, PfHsp90-NTD. The experiment in a line: Equilibrium binding kinetics by MP-SPR. In outline: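 PfHsp90-NTD (20 μg/mL) was immobilised by amine coupling on a carboxymethyl dextran gold chip for multiparametric SPR. Running buffer was PBS with 0.005% Tween 20 and 20 mM EDTA, pH 7.4. Test compound (0–2000/5000 nM) was injected at 50 μL/min, with association for 1 min and dissociation for 9 min at room temperature. Signals were subtracted against a protein-free reference channel and buffer blanks.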

T1 sequence (Q8IC05 1-215): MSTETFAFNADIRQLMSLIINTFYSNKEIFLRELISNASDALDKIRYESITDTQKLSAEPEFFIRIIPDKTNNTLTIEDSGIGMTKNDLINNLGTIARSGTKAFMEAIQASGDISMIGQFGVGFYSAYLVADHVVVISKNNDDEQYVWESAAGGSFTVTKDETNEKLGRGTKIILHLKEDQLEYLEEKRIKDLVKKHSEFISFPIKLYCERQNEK
Chain of human Hsp90β-NTD (P08238 1-226): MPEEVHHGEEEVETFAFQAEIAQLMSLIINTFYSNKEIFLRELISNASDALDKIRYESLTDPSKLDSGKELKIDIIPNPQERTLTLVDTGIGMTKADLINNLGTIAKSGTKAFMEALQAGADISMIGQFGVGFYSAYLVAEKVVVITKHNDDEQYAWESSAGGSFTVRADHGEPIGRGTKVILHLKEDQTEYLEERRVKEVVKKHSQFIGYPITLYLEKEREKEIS

As for `COc1ccc2c(c1)[nH]c1c(C)nccc12` [harmine], the inhibition at 10 µM in experiment [1] was determined as 7 ± 6%. Also, the “FP inhibition% human Hsp90 [10 μM]” value in experiment [2] is on record as “no inhibition”. Besides, the Kd in experiment [3] (KD, Kd/Ka) was 1820 ± 100 nM; in experiment [3] (dissociation rate), 3.20 ± 4.8 1/s (×10^–6). Moreover, the Ka in experiment [3] (association) is recorded as 17.6 ± 14.9 1/Ms (×10^3).
